We go through 13 compounds from ChEMBL document CHEMBL1156965, “Design, synthesis and antimalarial/anticancer evaluation of spermidine linked artemisinin conjugates designed to exploit polyamine transporters in Plasmodium falciparum and HL-60 cancer cell lines” (Bioorg Med Chem, 2010).

Experiment [1] has as its system Plasmodium falciparum. Nature of the experiment: Antimalarial activity against chloroquine-sensitive Plasmodium falciparum 3D7 infected in human erythrocytes assessed as [3H]hypoxanthine incorporation after 24 hrs by liquid scintillation and luminescence counting. The format is functional, organism-based. Summed up: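 3D7 P. falciparum kept in human erythrocytes in RPMI-1640 with 25 mM HEPES, 32 mM NaHCO3, 10% human serum, under 3% O2/4% CO2/93% N2. Assay at 2% parasitemia, 0.5% haematocrit, triplicate, 37 °C. 0.5 µCi [3H]-hypoxanthine added after 24 h, then 24 h more (48 h total). Harvested and scintillation counted. IC50 by probit interpolation of log dose–response versus control wells.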

The subject of experiment [2] is HL-60. The experiment in a line: Antitumor activity against human HL60 cells after 72 hrs by MTT assay. The format is functional, cell-based. The following applies: HL-60, 72 h. In short, it runs like this: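 HL-60 cells in RPMI-1640 with 10% FBS and 1% L-glutamine, passages 5–15, viability >95%. 2.5 × 10^4 cells/well exposed to 0.01–100 µM for 72 h, DMSO final <0.5% v/v. MTT added for 4 h at 37 °C, then SDS/DMF lysis for 4 h. A570, reference 590 nm, as % of vehicle. Quadruplicate, ≥3 experiments. IC50 from individual curves.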
(In general: Tetrazolium assays rely on reduction of a dye to a coloured formazan, in cell work by metabolically active cells.)

For the compound `C[C@H]1[C@@H](CC(=O)NCCCCNCCCN)O[C@@H]2O[C@@]3(C)CC[C@H]4[C@H](C)CC[C@@H]1[C@@]24OO3`, the 50% inhibitory concentration (IC50) (as a rule, the concentration that inhibits the measured activity by half) in experiment [1] came out at 727 nM; in experiment [2], 35200 nM. Taken in the same sequence, the figures for `C[C@H]1[C@@H](CC(=O)NCCCN(CCCCNC(=O)OC(C)(C)C)C(=O)OC(C)(C)C)O[C@@H]2O[C@@]3(C)CC[C@H]4[C@H](C)CC[C@@H]1[C@@]24OO3` were 4.3 nM and 31200 nM. The corresponding values for `C[C@H]1[C@@H](CCNCCCCNCCCN)O[C@@H]2O[C@@]3(C)CC[C@H]4[C@H](C)CC[C@@H]1[C@@]24OO3` are 259 nM and 17800 nM. As for `C[C@@H]1CC[C@H]2[C@@H](C)C(=O)O[C@@H]3O[C@@]4(C)CC[C@@H]1[C@]32OO4` [ARTEMISININ], the IC50 in experiment [1] amounted to 9.2 nM. With `C[C@H]1[C@@H](CCN(CCCCNC(=O)OC(C)(C)C)CCCNC(=O)OC(C)(C)C)O[C@@H]2O[C@@]3(C)CC[C@H]4[C@H](C)CC[C@@H]1[C@@]24OO3`, the IC50 in experiment [1] is over 100 nM; in experiment [2], over 100000 nM. As to `C[C@H]1[C@@H](CC(=O)N(CCCCNC(=O)OC(C)(C)C)CCCNC(=O)OC(C)(C)C)O[C@@H]2O[C@@]3(C)CC[C@H]4[C@H](C)CC[C@@H]1[C@@]24OO3`, the half-inhibitory concentration (IC50) in experiment [1] is 4.8 nM; in experiment [2], over 100000 nM. Taken in the same sequence, the figures for `C[C@H]1[C@@H](CC(=O)NCCCNCCCCN)O[C@@H]2O[C@@]3(C)CC[C@H]4[C@H](C)CC[C@@H]1[C@@]24OO3` were 81 nM and 47700 nM. The corresponding values for `C[C@H]1[C@@H](CC(=O)N(CCCN)CCCCN)O[C@@H]2O[C@@]3(C)CC[C@H]4[C@H](C)CC[C@@H]1[C@@]24OO3` are 108 nM and over 100000 nM. Regarding `C[C@H]1[C@@H](CCN(CCCN)CCCCN)O[C@@H]2O[C@@]3(C)CC[C@H]4[C@H](C)CC[C@@H]1[C@@]24OO3`, the figures for the IC50 in experiment [1] and in experiment [2] were 15.2 nM and over 100000 nM, respectively. The corresponding values for `C[C@H]1[C@@H](CCNCCCNCCCCN)O[C@@H]2O[C@@]3(C)CC[C@H]4[C@H](C)CC[C@@H]1[C@@]24OO3` are 350 nM and 29200 nM. As to `C[C@H]1[C@@H](CCNCCCN(CCCCNC(=O)OC(C)(C)C)C(=O)OC(C)(C)C)O[C@@H]2O[C@@]3(C)CC[C@H]4[C@H](C)CC[C@@H]1[C@@]24OO3`, the values for the IC50 in experiment [1] and in experiment [2] were 0.76 nM and 16600 nM, respectively. For the compound `C[C@H]1[C@@H](CC(=O)NCCCCN(CCCNC(=O)OC(C)(C)C)C(=O)OC(C)(C)C)O[C@@H]2O[C@@]3(C)CC[C@H]4[C@H](C)CC[C@@H]1[C@@]24OO3`, the half-maximal inhibitory concentration (IC50) is 2.6 nM in experiment [1] and 22000 nM in experiment [2]. Taken in the same sequence, the figures for `C[C@H]1[C@@H](CCNCCCCN(CCCNC(=O)OC(C)(C)C)C(=O)OC(C)(C)C)O[C@@H]2O[C@@]3(C)CC[C@H]4[C@H](C)CC[C@@H]1[C@@]24OO3` were 0.21 nM and 11600 nM.
